# HCV core dimer: HCV core protein dimerization inhibition. TR-FRET GST/Flag-core106 dimerization, 1536-well. inhibition, % at 5 µM. 0.33% of 300,000 active. AID 1899;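 active = inhibition above the mean of all tested compounds plus 3 SD, set per screening campaign, cut at about 45% in these data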
#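 Material: Tagged HCV core106 pair (GST and Flag) | Amount: GST-core106 13.5 nM, Flag-core106 17 nM | Medium: KF-containing HEPES buffer, pH 7.45, DTT, CHAPS, BSA | Reagent: Eu donor and XL665 acceptor anti-tag antibodies | Schedule: 4 h at 22.5 °C | Technique: Time-resolved FRET, ex 340 nm, em 617 and 671 nm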
# ABHD5 PLIN5 PPI: ABHD5-PLIN5 protein interaction inhibition; inhibition, % at 4 µM; Q00G26+Q8WTS1; Split G. princeps luciferase complementation, luminescence, 4 h; 0.78% of 360,000 active;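 active = inhibition above the mean inhibition across every tested compound plus 3 SD, cut at about 22% in these data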;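 note: 0% = DMSO only wells and the 100% control is not disclosed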
# Target sequence (Q00G26 whole entry, looked up): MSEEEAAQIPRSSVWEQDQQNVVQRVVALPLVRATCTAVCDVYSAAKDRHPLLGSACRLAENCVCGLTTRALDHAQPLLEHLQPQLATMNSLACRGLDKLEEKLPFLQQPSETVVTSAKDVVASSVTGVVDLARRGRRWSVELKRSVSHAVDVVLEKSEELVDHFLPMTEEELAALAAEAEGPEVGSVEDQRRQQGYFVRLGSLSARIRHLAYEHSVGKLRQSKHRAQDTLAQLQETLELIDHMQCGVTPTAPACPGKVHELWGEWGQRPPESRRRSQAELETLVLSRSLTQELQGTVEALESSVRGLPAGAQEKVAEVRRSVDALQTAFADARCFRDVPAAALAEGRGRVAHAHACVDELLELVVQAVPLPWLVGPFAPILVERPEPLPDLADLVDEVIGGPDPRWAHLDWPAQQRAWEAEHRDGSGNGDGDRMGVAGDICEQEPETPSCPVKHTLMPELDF
# Target sequence (Q8WTS1 whole entry, looked up): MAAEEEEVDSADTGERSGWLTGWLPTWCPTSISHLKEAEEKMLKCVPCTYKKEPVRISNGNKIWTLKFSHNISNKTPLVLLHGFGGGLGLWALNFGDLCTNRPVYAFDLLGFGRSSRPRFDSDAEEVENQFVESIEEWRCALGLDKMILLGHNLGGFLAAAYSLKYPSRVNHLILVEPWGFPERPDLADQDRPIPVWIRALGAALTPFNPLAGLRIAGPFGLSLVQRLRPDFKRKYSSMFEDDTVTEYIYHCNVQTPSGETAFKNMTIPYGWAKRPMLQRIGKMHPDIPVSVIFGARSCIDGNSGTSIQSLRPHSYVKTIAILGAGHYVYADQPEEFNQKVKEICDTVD
# NadD block: blocks S. aureus nicotinate mononucleotide adenylyltransferase; purified NadD enzyme, colorimetric absorbance read-out; inhibition, % at 20 µM; 0.78% of 360,000 active; AID 602399; in the data active = inhibition above about 26%
# rCAG binder: molecules binding r(CAG) RNA repeats; r(CAG) RNA repeat, TO-PRO-1 dye displacement fluorescence; inhibition, % at 3 µM; 1.3% of 370,000 active; AID 651821;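 active = inhibition above the plate cutoff, the mean of all test compounds on that plate plus 3 SD, cut at about 35% in these data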;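 note: 0% = DMSO alone and 100% = 100 µM mitoxantrone as full dye displacement; higher means more dye released from RNA so lower well fluorescence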
# rCAG binder conf: r(CAG) RNA repeat binding, confirmation; inhibition, % at 3 µM; TO-PRO-1 dye displacement fluorescence; shares compounds with rCAG binder; 70% of 4,300 active;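 active = inhibition above a per-plate cutoff, the mean inhibition of sample wells plus 3 SD, cut at about 35% in these data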;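 note: loss of TO-PRO-1 fluorescence as compound displaces dye from 1x1 AA loop RNA; 0% = DMSO only wells and 100% = 100 µM mitoxantrone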
# dCAG dye counter: disrupts DNA CAG TO-PRO-1 complex, flagging rCAG hits; shares compounds with rCAG binder; d(CAG) DNA oligo TO-PRO-1 dye displacement, fluorescence; inhibition, % at 3 µM; 94% of 4,300 active; AID 652068;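 active = inhibition above its plate's cutoff, the mean test-well inhibition plus 3 SD, cut at about 4.8% in these data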;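 note: 0% = DNA dye mix with DMSO and 100% = 100 µM mitoxantrone; hits displace the dye from DNA and so lower well fluorescence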
# dCAG dye DR: DNA CAG dye complex inhibition, dose response counter-screen; 20% of 250 active; IC50, µM; shares compounds with rCAG binder; DNA CAG/GTC duplex TO-PRO-1 dye displacement fluorescence; AID 686960; in the data active = IC50 below about 10 µM
# Starred values were filed as active, the others as inactive; nt = not tested or not shown. The list is not random: actives were taken first. Their share in the collection is about 2.6%.
SMILES,HCV core dimer,ABHD5 PLIN5 PPI,NadD block,rCAG binder,rCAG binder conf,dCAG dye counter,others
CCc1nnc(NS(=O)(=O)c2ccc(NC(=O)c3cccc4ccccc34)cc2)s1,13,-4,4,64*,44*,16*,
Cc1ccc([C@@H]2CC=C(C(=O)O)[C@H](c3ccc(Cl)cc3)N2S(=O)(=O)c2ccc(C)cc2)cc1,19,-8,15,84*,78*,45*,
NS(=O)(=O)c1ccc(-c2ccc(/C=C3\SC(=S)N(C4CCS(=O)(=O)C4)C3=O)o2)cc1 (configuration not stated),16,1,35*,35*,19,14*,
COc1cccc([C@@H]2CC=C(C(=O)O)[C@H](c3cccc(Cl)c3)N2S(=O)(=O)c2ccc(C)cc2)c1,32,-4,-1,62*,63*,26*,
N=C1S/C(=C\c2ccc(-c3ccccc3C(=O)O)o2)C(=O)N1c1ccc2c(c1)OCO2,nt,4,12,42*,30,10*,
CCOc1cc(C(=O)Nc2ccc(S(=O)(=O)NC3=NCCCCC3)cc2)cc(OCC)c1OCC,7,-1,-8,-9,nt,nt,
Cc1ccc(P(=O)(c2ccc(C)cc2)[C@@H](NC(c2ccccc2)c2ccccc2)c2ccccc2)cc1,nt,2,24,8,nt,nt,
Cc1ccc(/C=C2\SC(=S)N(NS(=O)(=O)c3ccc(C)cc3)C2=O)cc1,12,1,19,8,nt,nt,
CCn1c2ccccc2c2cc(NC(=O)CSc3nnc(-c4ccccc4)n3Cc3ccco3)ccc21,nt,nt,nt,35*,27,15*,
Cc1ccc(C2C(C(=O)c3cc4ccccc4o3)=C(O)C(=O)N2c2cc(C)on2)cc1 (configuration not stated),0,-11,12,20,nt,nt,
Cc1ccc(S(=O)(=O)N2[C@@H](c3cccc(Cl)c3)C(C(=O)O)=CC[C@H]2c2ccc(C(C)C)cc2)cc1,18,-12,17,85*,80*,45*,
COc1c(C)cc(C(O)c2ncc(-c3ccccc3C)[nH]2)cc1C (configuration not stated),nt,-2,5,0,nt,nt,
CCCCOCCCNC(=O)C[C@@H]1C[C@@]2(C(=O)OC)CCCCC=C2N(Cc2ccco2)C1=O,nt,0,2,5,nt,nt,
CCNC(=O)C1(C)CCCN(C(=O)c2csc3ccccc23)C1 (configuration not stated),nt,3,1,-1,nt,nt,
O=C(Nc1cccc(C(F)(F)F)c1)c1cccc(NS(=O)(=O)c2ccc(O)c(C(=O)O)c2)c1,11,6,0,79*,62*,24*,
O=C1C2C3CC4C5C3C1C5C1(SCCS1)C42 (configuration not stated),nt,1,-7,4,nt,nt,
CC(C)CC1(C2CCCC2)NC(=O)NC1=O (configuration not stated),nt,0,-4,1,nt,nt,
O=C(C1CCC1)N1CCc2cc(S(=O)(=O)C3CCN(Cc4ccc(F)cc4)CC3)ccc21,nt,nt,nt,8,nt,nt,
Cc1ccccc1C1=CC(=O)CC(C)(C)C1=O,nt,nt,nt,2,nt,nt,
O=C(CSc1nnc(-c2ccncc2)n1Cc1ccco1)Nc1nccs1,2,1,-1,-4,nt,nt,
Cc1ccc(S(=O)(=O)N2CCCC(C(=O)NCCN3CCC(Cc4ccccc4)CC3)C2)cc1 (configuration not stated),nt,nt,nt,2,nt,nt,
Cc1ccc(S(=O)(=O)N(C)c2ccc(OCC(=O)Nc3cc(C(=O)O)ccc3Cl)cc2)cc1,nt,nt,nt,61*,57*,20*,
CC(=O)c1cc(-c2cccc(C(C)C)c2)c(=O)n2c1CCC2,nt,nt,nt,0,nt,nt,
CCc1nnc(NS(=O)(=O)c2ccc(NC(=O)c3cc(Cl)ccc3Cl)cc2)s1,10,-3,3,54*,36*,11*,
Cc1c(CCCC(=O)O)sc(N)c1C(=O)c1cccc(C(F)(F)F)c1,-18,-6,4,47*,27,5.0*,
SMILES,HCV core dimer,ABHD5 PLIN5 PPI,NadD block,rCAG binder,rCAG binder conf,dCAG dye counter,others
Cc1c(C)c2c(OCC(=O)N[C@@H](Cc3ccccc3)C(=O)O)cc3c(c2oc1=O)CCC(C)(C)O3,4,10,3,45*,48*,13*,
O=C(Nc1cccc(-c2nc3ccccc3c(=O)o2)c1)c1ccccc1,4,-1,-5,36*,7,2,
Cc1nc2cc(-c3ccsc3-n3c(C)ccc3C)[nH]n2c(=O)c1Cl,0,0,16,51*,60*,26*,
CCOC(=O)Cc1cc(=O)n2[nH]c(-c3ccccc3)c(-c3ccccc3)c2n1,32,-2,17,40*,43*,15*,
COc1ccc(S(=O)(=O)Nc2cc(Sc3ncn[nH]3)c(O)c3ccccc23)cc1,nt,nt,nt,43*,24,9.8*,
Cc1ccc2c(C)c(C(=O)Nc3ccc(S(=O)(=O)Nc4onc(C)c4C)cc3)oc2c1,16,10,2,79*,74*,40*,
Cc1cccc(C(=O)N2CCc3cc(-c4nc(NC(=O)CN5CCCC5)sc4C)ccc32)c1,4,1,8,3,nt,nt,
Cc1cc(OC[C@@H](O)CN2CCC(C(O)(c3ccccc3)c3ccccc3)CC2)ccc1Br,nt,nt,nt,4,nt,nt,
COC(=O)[C@]12C[C@H](CC(=O)NCc3ccc(C)o3)C(=O)N(CCC3=CCCCC3)C1=C[C@H](COCc1ccccc1)O[C@@H]2C,nt,nt,nt,5,nt,nt,
Clc1ccc(CN2CCN(N=Cc3cccc(OCc4ccccc4)c3)CC2)cc1,nt,nt,nt,0,nt,nt,
CCc1nnc(NS(=O)(=O)c2ccc(NC(=O)c3cc(Cl)ccc3[N+](=O)[O-])cc2)s1,nt,-2,9,45*,25,5.9*,
O=C1N/C(=N\S(=O)(=O)c2ccccc2)S/C1=C\c1cc([N+](=O)[O-])ccc1O,8,-1,1,67*,52*,12*,dCAG dye DR=>30
CCOC(=O)CC1=NN(c2ccccc2)C(=O)/C1=C\c1ccc(OC)cc1OC,6,3,-5,65*,10,5.3*,
CCOCCCn1c(SCC(=O)NC2CCCCC2)nc2ccccc2c1=O,nt,7,0,1,nt,nt,
CC(=O)NS(=O)(=O)c1ccc(NC(=O)c2ccc3c(c2)C(=O)N(CCC(C)C)C3=O)cc1,16,-1,9,58*,59*,19*,
COC(=O)[C@]12C[C@H](CC(=O)NCc3cccc4ccccc34)C(=O)N(Cc3ccc4c(c3)OCO4)C1=C[C@H](COCc1ccccc1)O[C@@H]2C,nt,nt,nt,12,nt,nt,
Cc1cccc(NCc2nc3ccccc3n2Cc2ccccc2)c1,8,1,6,-5,nt,nt,
O=C1NC[C@H](CCCCN2C[C@H](Cc3ccccc3)N(CCC3CCCCC3)C(=O)C2=O)N(CCc2ccc(O)cc2)C1=O,nt,12,23,7,nt,nt,
CCC1CCc2c(sc(NC(=O)C3CC=CCC3C(=O)O)c2C#N)C1 (configuration not stated),10,-5,2,59*,39*,11*,
Cc1ccc2nc(/C(C#N)=C\c3cc(O)ccc3[N+](=O)[O-])[nH]c2c1,-1,-3,1,11,nt,nt,
